B1: tRNA (parent)
chain: GUUCCGUUGGCGUAAUGGUAACGCGUCUCCCUCCUAAGGAGAAGACUGCGGGUUCGAGUCCCGUACGGAACG

Variants of: B1
Test: yeast fitness, log relative to wild type (ln ratio); higher = fitter; tRNA-Arg(CCU), competitive growth, 37 C, 1 M NaCl
Summary of the method: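 BY4742 cells without the chromosomal tRNA-Arg(CCU) gene carried a combinatorial variant library on a HIS3 centromeric plasmid, from two independent transformations. After 4 generations in SC-HIS at 30 °C, pools spent ~6.5 generations (~26.5 h) in SC-HIS 1M NaCl at 37 °C, giving three outputs per input, and 125 bp paired-end Illumina reads counted the variants. Fitness is the natural log of each genotype's generations over the wild type's, with generations taken as OD-scaled log2 output/input frequency weighted by inverse variance across replicates.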

Variant	yeast fitness (ln)
AGUCCAUUGGCGUAAUGGUAACGCGUUUCCCUCCUAAGGAGAAGACUGCGGGUUCGAGUCCCGUACGGAGUG [G1A U2G G6A C27U A70G C71U]	-0.336
AGUCCAUUGGCGUAAUGGUAACGCGUUUCCCUCCUAAGGAGACGACUGCGGGUUCGAGUCCCGUACGGGGCG [G1A U2G G6A C27U A43C A69G A70G]	-0.341
GCUCCUUUGGCGUAAUGGUAACGCGUUUCCCUCCUAAGGAGACGAUUGCGGGUUCGAGUCCCGUAUGGAAUG [U2C G6U C27U A43C C46U C66U C71U]	-0.299
GGUCCAUUGGCGUAAUGGUAACGCGUCUCCCUCCUAAGGAGAAGACUGCGGGUUCGAGUCCCGUAUGGAUUG [U2G G6A C66U A70U C71U]	-0.0405
ACUCCUUUGGCGUAAUGGUAACGCGUCUCCCUCCUAAGGAGAAGAUUGCGGGUUCGAGUCCCGUACGGAACG [G1A U2C G6U C46U]	0.0116
AGUCCUUUGGCGUAAUGGUAACGCGUUUCCCUCCUAAGGAGACGAUUGCGGGUUCGAGUCCCGUACGGAAUG [G1A U2G G6U C27U A43C C46U C71U]	-0.277
GUUCCGUUGGCGUAAUGGUAACGCGUCUCCCUCCUAAGGAGACGACUGCGGGUUCGAGUCCCGUACGGAAUG [A43C C71U]	-0.038
GCUCCAUUGGCGUAAUGGUAACGCGUUUCCCUCCUAAGGAGAAGAUUGCGGGUUCGAGUCCCGUACGGAUUG [U2C G6A C27U C46U A70U C71U]	-0.123
AGUCCUUUGGCGUAAUGGUAACGCGUCUCCCUCCUAAGGAGAAGAUUGCGGGUUCGAGUCCCGUACGGAAUG [G1A U2G G6U C46U C71U]	-0.251
AUUCCUUUGGCGUAAUGGUAACGCGUCUCCCUCCUAAGGAGACGAUUGCGGGUUCGAGUCCCGUAAGGGGUG [G1A G6U A43C C46U C66A A69G A70G C71U]	-0.393
AGUCCUUUGGCGUAAUGGUAACGCGUCUCCCUCCUAAGGAGAAGACUGCGGGUUCGAGUCCCGUAUGGAAUG [G1A U2G G6U C66U C71U]	-0.249
AUUCCUUUGGCGUAAUGGUAACGCGUUUCCCUCCUAAGGAGAAGAUUGCGGGUUCGAGUCCCGUAUGGGUCG [G1A G6U C27U C46U C66U A69G A70U]	-0.454
GUUCCAUUGGCGUAAUGGUAACGCGUUUCCCUCCUAAGGAGACGACUGCGGGUUCGAGUCCCGUAAGGGUUG [G6A C27U A43C C66A A69G A70U C71U]	-0.54
ACUCCAUUGGCGUAAUGGUAACGCGUCUCCCUCCUAAGGAGAAGAUUGCGGGUUCGAGUCCCGUAUGGAGCG [G1A U2C G6A C46U C66U A70G]	-0.0233
GGUCCAUUGGCGUAAUGGUAACGCGUCUCCCUCCUAAGGAGAAGAUUGCGGGUUCGAGUCCCGUAUGGAACG [U2G G6A C46U C66U]	-0.0595
GUUCCAUUGGCGUAAUGGUAACGCGUUUCCCUCCUAAGGAGACGACUGCGGGUUCGAGUCCCGUACGGAGCG [G6A C27U A43C A70G]	-0.213
GCUCCAUUGGCGUAAUGGUAACGCGUCUCCCUCCUAAGGAGAAGACUGCGGGUUCGAGUCCCGUAUGGGUUG [U2C G6A C66U A69G A70U C71U]	-0.343
GCUCCUUUGGCGUAAUGGUAACGCGUCUCCCUCCUAAGGAGAAGACUGCGGGUUCGAGUCCCGUAAGGAACG [U2C G6U C66A]	-0.00733
GCUCCUUUGGCGUAAUGGUAACGCGUUUCCCUCCUAAGGAGACGACUGCGGGUUCGAGUCCCGUACGGAAUG [U2C G6U C27U A43C C71U]	-0.23

Variant	yeast fitness (ln)
GUUCCAUUGGCGUAAUGGUAACGCGUUUCCCUCCUAAGGAGACGAUUGCGGGUUCGAGUCCCGUAAGGGUUG [G6A C27U A43C C46U C66A A69G A70U C71U]	-0.471
GUUCCAUUGGCGUAAUGGUAACGCGUUUCCCUCCUAAGGAGACGAUUGCGGGUUCGAGUCCCGUAUGGGGUG [G6A C27U A43C C46U C66U A69G A70G C71U]	-0.28
GUUCCAUUGGCGUAAUGGUAACGCGUUUCCCUCCUAAGGAGAAGAUUGCGGGUUCGAGUCCCGUACGGGGCG [G6A C27U C46U A69G A70G]	-0.237
AGUCCAUUGGCGUAAUGGUAACGCGUUUCCCUCCUAAGGAGAAGAUUGCGGGUUCGAGUCCCGUAUGGAGUG [G1A U2G G6A C27U C46U C66U A70G C71U]	-0.243
GUUCCGUUGGCGUAAUGGUAACGCGUUUCCCUCCUAAGGAGACGAUUGCGGGUUCGAGUCCCGUACGGAUCG [C27U A43C C46U A70U]	-0.0673
GGUCCUUUGGCGUAAUGGUAACGCGUUUCCCUCCUAAGGAGAAGACUGCGGGUUCGAGUCCCGUAAGGAUCG [U2G G6U C27U C66A A70U]	-0.0251
GGUCCUUUGGCGUAAUGGUAACGCGUUUCCCUCCUAAGGAGACGACUGCGGGUUCGAGUCCCGUAUGGAACG [U2G G6U C27U A43C C66U]	-0.298
GUUCCAUUGGCGUAAUGGUAACGCGUUUCCCUCCUAAGGAGAAGAUUGCGGGUUCGAGUCCCGUAAGGAUCG [G6A C27U C46U C66A A70U]	-0.102
AGUCCAUUGGCGUAAUGGUAACGCGUUUCCCUCCUAAGGAGAAGAUUGCGGGUUCGAGUCCCGUAAGGAUCG [G1A U2G G6A C27U C46U C66A A70U]	-0.187
GUUCCAUUGGCGUAAUGGUAACGCGUUUCCCUCCUAAGGAGAAGAUUGCGGGUUCGAGUCCCGUACGGAAUG [G6A C27U C46U C71U]	-0.176
GUUCCAUUGGCGUAAUGGUAACGCGUCUCCCUCCUAAGGAGACGACUGCGGGUUCGAGUCCCGUACGGAGCG [G6A A43C A70G]	-0.223
AGUCCAUUGGCGUAAUGGUAACGCGUCUCCCUCCUAAGGAGACGAUUGCGGGUUCGAGUCCCGUAUGGGUCG [G1A U2G G6A A43C C46U C66U A69G A70U]	-0.306
GUUCCUUUGGCGUAAUGGUAACGCGUUUCCCUCCUAAGGAGAAGACUGCGGGUUCGAGUCCCGUACGGGACG [G6U C27U A69G]	-0.222
GGUCCUUUGGCGUAAUGGUAACGCGUUUCCCUCCUAAGGAGAAGACUGCGGGUUCGAGUCCCGUAAGGGUCG [U2G G6U C27U C66A A69G A70U]	-0.0809
AUUCCGUUGGCGUAAUGGUAACGCGUCUCCCUCCUAAGGAGACGAUUGCGGGUUCGAGUCCCGUACGGGACG [G1A A43C C46U A69G]	-0.261
GUUCCUUUGGCGUAAUGGUAACGCGUCUCCCUCCUAAGGAGAAGAUUGCGGGUUCGAGUCCCGUAUGGGGUG [G6U C46U C66U A69G A70G C71U]	-0.205
AUUCCUUUGGCGUAAUGGUAACGCGUCUCCCUCCUAAGGAGACGAUUGCGGGUUCGAGUCCCGUACGGGGCG [G1A G6U A43C C46U A69G A70G]	-0.281
GGUCCGUUGGCGUAAUGGUAACGCGUCUCCCUCCUAAGGAGACGAUUGCGGGUUCGAGUCCCGUACGGAUUG [U2G A43C C46U A70U C71U]	-0.0246
